Experimental data from ChEMBL document CHEMBL2029265, “2-(Pyrrolidin-1-yl)ethyl-3,4-dihydroisoquinolin-1(2H)-one derivatives as potent and selective histamine-3 receptor antagonists” (J Med Chem, 2012).

Legend:
[1] = system: Mus musculus; experiment: Reversal of MK-801-induced memory deficit in po dosed mice at measured after 24 hrs by social odor recognition test; settings: read-out: MED
[2] = system: Salmonella typhimurium; experiment: Mutagenic activity in Salmonella typhimurium assessed as revertants by Ames test; assay type: toxicity, organism-based; settings: salmonella enterica subsp. enterica serovar typhimurium
In short: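 Screening Ames bacterial reverse mutation assay in Salmonella typhimurium, run at multiple dosages.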

[3] = system: Rattus norvegicus; experiment: Toxicity in rat assessed as respiratory distress at 600 mg/kg/day administered for 14 days as repeat dose; assay type: organism-based; settings: in vivo, 336 h
[4] = Terminal half life in Long Evans rat at 10 mg/kg, po administered as single dose; assay type: ADME, organism-based; design: dose 10 mg/kg, route oral; settings: in vivo, read-out: beta t1/2 (converted)
In short: (§1)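 Male Long Evans rats, single oral dose 10 mg/kg in 2% Tween/0.5% methyl cellulose in water. Plasma pharmacokinetics.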

[5] = Cmax in Long Evans rat at 10 mg/kg, po administered as single dose; assay type: ADME, organism-based; design: dose 10 mg/kg, route oral; settings: in vivo
In short: (§2)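 Male Long Evans rats received one oral dose of 10 mg/kg, formulated in 2% Tween/0.5% methyl cellulose in water. Plasma pharmacokinetic parameters were derived from this single dose.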

[6] = system: Canis familiaris; experiment: Toxicity in dog assessed as convulsions at >/= 60 mg/kg/day administered for 14 days as repeat dose; assay type: organism-based, Canis lupus familiaris; settings: in vivo, 336 h
In short: (§3)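 Dogs dosed for 14 days in a repeat-dose toxicity study at 20, 60 and 120 mg/kg/day. Clinical signs and QTc monitored.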

[7] = system: Rattus norvegicus; experiment: Toxicity in rat assessed as epithelial hyperplasia at 600 mg/kg/day administered for 14 days as repeat dose; assay type: organism-based; settings: in vivo, 336 h
[8] = Toxicity in dog; assay type: organism-based, Canis lupus familiaris; settings: in vivo
In short: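 14-day repeat-dose study in dogs at 20, 60 and 120 mg/kg/day, with clinical observation including cardiac rhythm and QTc; maximum tolerated dose derived from findings across dose groups.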

[9] = Tmax in Long Evans rat at 10 mg/kg, po administered as single dose; assay type: ADME, organism-based; design: dose 10 mg/kg, route oral; settings: in vivo
In short: as §1

[10] = Volume of distribution in Long Evans rat at 2 mg/kg, iv administered as single bolus dose; assay type: ADME, organism-based; design: dose 2 mg/kg, route intravenous; settings: in vivo
In short: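 Male Long Evans rats, single intravenous bolus 2 mg/kg, vehicle DMSO/80% PEG 200. Plasma pharmacokinetics.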

[11] = Oral bioavailability in beagle dog at 10 mg/kg administered as single dose; assay type: ADME, organism-based, Canis lupus familiaris; settings: in vivo
[12] = system: Canis familiaris; experiment: Toxicity in dog assessed as QTc prolongation at 20 mg/kg/day administered for 14 days as repeat dose; assay type: organism-based, Canis lupus familiaris; settings: in vivo, 336 h
In short: as §3

[13] = system: Rattus norvegicus; experiment: Reversal of time-induced cognitive deficit in po dosed rats by novel object recognition test; assay type: functional; settings: read-out: MED
[14] = Clearance in Long Evans rat at 2 mg/kg, iv administered as single bolus dose; assay type: ADME, organism-based; design: dose 2 mg/kg, route intravenous; settings: in vivo
In short: (§4)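 Male Long Evans rats were given a single intravenous bolus of 2 mg/kg in DMSO/80% PEG 200. Clearance, volume of distribution and elimination half-life were derived.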

[15] = system: Canis familiaris; experiment: Toxicity in dog assessed as arrhythmia at 20 mg/kg/day administered for 14 days as repeat dose; assay type: organism-based, Canis lupus familiaris; settings: in vivo, 336 h
In short: as §3

[16] = Toxicity in rat; assay type: organism-based; settings: in vivo
In short: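 14-day repeat-dose study in rats at 60, 200 and 600 mg/kg/day, with clinical observation and tissue findings; maximum tolerated dose derived from findings across dose groups.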

[17] = Elimination half life in Long Evans rat at 2 mg/kg, iv administered as single bolus dose; assay type: ADME, organism-based; design: dose 2 mg/kg, route intravenous; settings: in vivo, read-out: beta t1/2 (converted)
In short: as §4

[18] = AUC (0 to infinity) in Long Evans rat at 10 mg/kg, po administered as single dose; assay type: ADME, organism-based; design: dose 10 mg/kg, route oral, time infinity; settings: plasma
In short: as §2

[19] = Oral bioavailability in Long Evans rat at 10 mg/kg administered as single dose; assay type: ADME, organism-based; settings: in vivo
In short: as §2

[20] = Elimination half life in beagle dog at 2 mg/kg, iv administered as single bolus dose; assay type: ADME, organism-based, Canis lupus familiaris; design: dose 2 mg/kg, route intravenous; settings: in vivo, read-out: beta t1/2 (converted)
In short: (§5)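 Male beagle dogs received a single intravenous bolus dose of 2 mg/kg. Plasma clearance, volume of distribution and elimination half-life were determined.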

[21] = Volume of distribution in beagle dog at 2 mg/kg, iv administered as single bolus dose; assay type: ADME, organism-based, Canis lupus familiaris; design: dose 2 mg/kg, route intravenous; settings: in vivo
In short: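 Male beagle dogs, single intravenous bolus 2 mg/kg. Plasma pharmacokinetics.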

[22] = Clearance in beagle dog at 2 mg/kg, iv administered as single bolus dose; assay type: ADME, organism-based, Canis lupus familiaris; design: dose 2 mg/kg, route intravenous; settings: in vivo
In short: as §5

SMILES: CN(C)C(=O)c1ccc(-c2ccc3c(c2)CCN(CCN2CCCC2)C3=O)cc1.Cl
- minimal effective dose [1]: 1 mg/kg
- Activity [2]: Non-toxic
- Activity [3]: Toxic
- half-life [4]: 48 min
- Cmax [5]: 989 ng/mL
- Activity [6]: Toxic
- Activity [7]: Toxic
- MTD [8]: 20 mg/kg/day
- Tmax [9]: 18 min
- Vd [10]: 2.1 L/kg
- bioavailability [11]: 57%
- Activity [12]: Toxic
- minimal effective dose [13]: 1 mg/kg
- clearance [14]: 87 mL/min/kg
- Activity [15]: Toxic
- MTD [16]: 200 mg/kg/day
- half-life [17]: 18 min
- AUC(0-inf) [18]: 1650 ng·h/mL
- bioavailability [19]: 85%
- half-life [20]: 96 min
- Vd [21]: 3.1 L/kg
- clearance [22]: 23 mL/min/kg
